Calls of active or inactive are those of the source.
Columns and labels:
[1] = Drug uptake in LPS stimulated human HK-2 cells pretreated with LPS for 12 hrs followed by compound addition incubated for 2 to 6 hrs by inversed fluorescence microscope analysis; assay type: ADME, cell-based; settings: time 2-6 hrs
In short: (§1)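 HK-2 cells with or without LPS treatment incubated with compound for 2.0 and 6.0 h; uptake imaged by fluorescence microscopy; flow cytometry at 2.0 h.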

[2] = Drug uptake in human HK-2 cells assessed as increase in fluorescence intensity pretreated with LPS for 12 hrs followed by compound addition incubated for 6 hrs by mitotracker red based inverted microscopic analysis; assay type: ADME, cell-based; settings: hk-2, 6 h
In short: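 HK-2 cells co-stained with MitoTracker Red; mitochondrial colocalization of compound imaged by fluorescence microscopy; free CUR as control.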

[3] = tested on: HK-2; test: Nephroprotective activity against LPS induced human HK-2 cells assessed as increase in cell viability at 3 ug/ml incubated for 24 hrs by MTT assay relative to control; assay type: functional; settings: dose 3 µg/ml
In short: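 HK-2 cells exposed to 15 μg/mL LPS for 24 h; viability assessed by MTT assay; n = 6.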

[4] = Drug distribution in kidney of acute kidney injured Balb/c mouse model assessed as increase in CUR level at 4 mg/kg, iv after 2 hrs of administration by IVIS Lumina III analysis; assay type: ADME, organism-based; settings: in vivo
In short: (§2)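 Normal or AKI mice given intravenous dose (CUR, 4 mg/kg); heart, lung, liver, spleen and kidney imaged ex vivo 2 h later on IVIS Lumina III; tissue distribution as mean ± SD, n = 6.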

[5] = Drug distribution in kidney of acute kidney injured Balb/c mouse model assessed as KIM1 receptor mediated endocytosis at 4 mg/kg, iv by fluorescence imaging based assay; assay type: ADME, organism-based; settings: in vivo
In short: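 Renal tissue of AKI mice examined by fluorescence imaging for colocalization of compound (green) with immunostained KIM-1 receptor (red); free CUR as control.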

[6] = tested on: HK-2; test: Antioxidant activity in human HK-2 cells assessed as reduction in LPS induced mitochondrial reactive oxygen species generation at 7.16 ug/ml pretreated with LPS for 24 hr followed by compound addition incubated for 2 hr by MitoSOX staining based inverted fluorescent microscopic analysis; assay type: functional, cell-based; settings: dose 7.16 µg/ml
In short: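 LPS-treated HK-2 cells exposed to test agent (7.16 μg/mL); mitochondrial superoxide visualised with MitoSOX Red indicator by fluorescence imaging.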

[7] = tested on: HK-2; test: Antioxidant activity in human HK-2 cells assessed as reduction in LPS induced intracellular nitrotyrosine expression level pretreated with LPS for 24 hr followed by compound addition incubated for 2 hr by fluorescence imaging based assay; assay type: functional, cell-based
[8] = tested on: HK-2; test: Induction of apoptosis in LPS-induced human HK-2 cells assessed as inhibition of cytochrome c protein expression pretreated with LPS followed by compound addition incubated for 24 hrs by immunoblotting analysis; assay type: functional, cell-based
In short: (§3)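 LPS-treated HK-2 cells; cytochrome c in mitochondrial and cytosolic fractions, cleaved caspase-9 and cleaved caspase-3 detected by immunoblot, normalised to β-actin; mean ± SD, n = 3.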

[9] = tested on: HK-2; test: Induction of apoptosis in LPS-induced HK-2 cells assessed as inhibition of cleaved caspase-3 protein expression pretreated with LPS followed by compound addition incubated for 24 hrs by immunoblotting analysis; assay type: functional, cell-based; settings: Homo sapiens; in short: as §3
[10] = tested on: HK-2; test: Induction of apoptosis in LPS-induced HK-2 cells assessed as inhibition of cleaved caspase-9 protein expression pretreated with LPS followed by compound addition incubated for 24 hrs by immunoblotting analysis; assay type: functional, cell-based; settings: Homo sapiens; in short: as §3
[11] = tested on: HK-2; test: Induction of apoptosis in LPS-induced HK-2 cells assessed as increase in mitochondrial cytochrome C protein expression pretreated with LPS followed by compound addition incubated for 24 hrs by immunoblotting analysis; assay type: functional, cell-based; settings: Homo sapiens; in short: as §3
[12] = tested on: Mus musculus; test: Nephroprotective activity against LPS-induced acute kidney injured Balb/c mouse model assessed as reduction in serum creatinine level at 4 mg/kg,iv by automatic biochemical analysis; assay type: functional, organism-based
In short: (§4)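 Scr and BUN measured on automatic biochemical analyzer 24 h after administration (CUR, 4 mg/kg) to LPS-induced AKI mice; n = 6.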

[13] = tested on: Mus musculus; test: Nephroprotective activity against LPS-induced acute kidney injured Balb/c mouse model assessed as reduction in blood urea nitrogen level at 4 mg/kg,iv by automatic biochemical analysis; assay type: functional, organism-based; in short: as §4
[14] = tested on: Kidney; test: Antioxidant activity against LPS-induced acute kidney injured Balb/c mouse model assessed as increase in kidney superoxide dismutase level at 4 mg/kg,iv; assay type: functional, organism-based
In short: (§5)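 SOD, GSH and MDA levels determined in renal tissue of LPS-induced AKI mice after treatment at CUR 4 mg/kg; n = 6.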

[15] = tested on: Kidney; test: Antioxidant activity against LPS-induced acute kidney injured Balb/c mouse model assessed as increase in kidney GSH level at 4 mg/kg,iv; assay type: functional, organism-based; in short: as §5
[16] = tested on: Kidney; test: Antioxidant activity against LPS-induced acute kidney injured Balb/c mouse model assessed as reduction of increased MDA level at 4 mg/kg,iv; assay type: functional, organism-based; in short: as §5
[17] = tested on: Mus musculus; test: Antioxidant activity against LPS-induced acute kidney injured Balb/c mouse mitochondrial fraction of kidney assessed as reduction of H2O2 generation at 4 mg/kg,iv by Amplex Red dye Hydrogen Peroxide assay; assay type: functional, organism-based; settings: Mitochondria
In short: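 Mitochondria isolated intact from renal tissue of LPS-induced AKI mice; H₂O₂ production measured with Amplex Red H₂O₂/peroxidase detection kit after treatment at CUR 4 mg/kg; n = 6.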

[18] = tested on: Kidney; test: Anti-inflammatory activity against LPS-induced acute kidney injured Balb/c mouse model assessed as reduction in kidney TNF alpha level at 4 mg/kg,iv by ELISA; assay type: functional, organism-based
In short: (§6)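 TNF-α and IL-6 measured by ELISA in renal tissue of LPS-induced AKI mice after CUR-based treatment (CUR, 4 mg/kg); n = 6.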

[19] = tested on: Kidney; test: Anti-inflammatory activity against LPS-induced acute kidney injured Balb/c mouse model assessed as reduction in kidney IL-6 level at 4 mg/kg,iv by ELISA; assay type: functional, organism-based; in short: as §6
[20] = tested on: Kidney; test: Nephroprotective activity against acute kidney injured Balb/c mouse kidney assessed as decrease in vacuolar degeneration at 4 mg/kg,iv by H and E staining based assay; assay type: functional, organism-based
In short: (§7)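 Renal tissue of AKI mice stained with H&E and examined by optical microscopy for tubular epithelial swelling, vacuolar degeneration and brush border loss; treatment at CUR 4 mg/kg.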

[21] = tested on: Kidney; test: Nephroprotective activity against acute kidney injured Balb/c mouse kidney assessed as decrease in swollen tubular epithelial cells at 4 mg/kg,iv by H and E staining based assay; assay type: functional, organism-based; in short: as §7
[22] = tested on: Kidney; test: Nephroprotective activity against acute kidney injured Balb/c mouse kidney assessed as decrease in disappeared and expanded tubular border brush at 4 mg/kg,iv by H and E staining based assay; assay type: functional, organism-based; in short: as §7
[23] = tested on: Kidney; test: Antioxidant activity against acute kidney injured Balb/c mouse kidney assessed as reduction of nitrotyrosine expression at 4 mg/kg,iv by immunohistochemistry analysis; assay type: functional, organism-based
In short: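 Renal sections from AKI mice stained by immunohistochemistry for nitrotyrosine after treatment at CUR 4 mg/kg; scale bar 50 μm.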

[24] = Drug distribution in kidney of Balb/c mouse model assessed as increase in CUR level at 4 mg/kg, iv after 2 hrs of administration by IVIS Lumina III analysis; assay type: ADME, organism-based; settings: in vivo; in short: as §2
[25] = Drug uptake in LPS stimulated human HK-2 cells pretreated with LPS for 12 hrs followed by compound addition incubated for 2 to 6 hrs by flow cytometry method; assay type: ADME, cell-based; settings: time 2-6 hrs; in short: as §1
[26] = Drug uptake in human HK-2 cells incubated for 2 to 6 hrs by inversed fluorescence microscope analysis; assay type: ADME, cell-based; settings: time 2-6 hrs; in short: as §1
[27] = Drug uptake in LPS induced inflammation in human HK-2 cells assessed as decrease internalization in presence of Ser pretreated with LPS for 6 hr followed by compound addition incubated for 2 hr by flow cytometry; settings: hk-2, 2 h

COc1cc(/C=C/C(=O)CC(=O)/C=C/c2ccc(OC(=O)C(N)CO)c(OC)c2)ccc1OC(=O)CCCC[P+](c1ccccc1)(c1ccccc1)c1ccccc1.[Br-] (configuration not stated)
active: Activity [6] | Activity [7] | Activity [8] | Activity [9] | Activity [10] | Activity [11] | Activity [12] | Activity [13] | Activity [14] | Activity [15] | Activity [16] | Activity [17] | Activity [18] | Activity [19] | Activity [20] | Activity [21] | Activity [22] | Activity [23]
Active: Drug uptake [1] | Drug uptake [2] | Drug uptake [4] | Drug uptake [5] | Drug uptake [25] | Drug uptake [27]
Not Active: Drug uptake [24] | Drug uptake [26]
40%: Activity [3]
